Measurements published in publication PMC5783296 (SLAS discovery : advancing life sciences R & D, 2017).
Where a name gives a salt, the structure may show the parent alone.

Columns and labels:
[1] = biological target: T1, interaction between NHP2L1 and U4 5′SL (Homo sapiens, UniProt P55769); assay: TR-FRET HTS assay of NHP2L1-U4 interaction; type: binding; conditions: for potency in dose response screening (IC50 ranking): dose responsive analysis, ten 1:3 dilutions, TR-FRET; for disruption of the interaction of U4 and NHP2L1: TR-FRET dose response, camptothecin derivatives
T1 sequence (P55769 1-128): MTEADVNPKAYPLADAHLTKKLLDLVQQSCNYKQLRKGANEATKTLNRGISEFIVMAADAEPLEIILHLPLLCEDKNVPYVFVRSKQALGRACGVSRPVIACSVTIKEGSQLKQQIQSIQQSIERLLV

NHP2L1 U4 complex [2] = biological target: T2, NHP2L1 U4 complex (Homo sapiens, UniProt P55769); assay: Electrophoretic gel mobility shift assay; type: binding; conditions: topotecan 0.2, 2, 20, 200 μM
T2 sequence (P55769 1-128): T1 sequence (P55769 1-128)
How it was run: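 Recombinant NHP2L1 (E. coli BL21(DE3), Ni-chelate then gel filtration) plus biotinylated U4 5′SL, ±test compound, 45 min at room temperature in 20 mM Tris-HCl pH 7.6, 150 mM NaCl, 0.1% Triton X-100, 2 mM DTT, 0.5 g/L tRNA. Run on 6% retardation gel, 0.5× TBE, 100 V, 60 min, then nylon transfer and chemiluminescent detection. Shifted band quantified by densitometry as % of complex without compound.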

U4 5′ SL [3] = assay: Surface plasmon resonance, immobilized U4 5′SL; type: binding; conditions: max 50μM, OneStep gradient injection, 20° C
NHP2L1 protein = biological target: T3, NHP2L1 protein (Homo sapiens, UniProt P55769); assay: Surface plasmon resonance, immobilized NHP2L1; type: binding; conditions: max 50μM, OneStep gradient injection, 20° C
T3 sequence (P55769 1-128): T1 sequence (P55769 1-128)

U4 5′ SL [4] = assay: 1D NMR titration of U4 5′SL; type: binding; conditions: U4:topotecan 1:0 to 1:10
How it was run: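 Solution NMR at pH 5.0 (100 mM NaCl, 100 mM sodium phosphate, 10% D2O, 2% DMSO-d6). U4 5′SL at 100 μM with increasing test compound, monitored by 1D and 2D [1H,1H] TOCSY (60 ms mixing) and NOESY (100 ms mixing) spectra.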

NHP2L1 U4 complex [5] = biological target: T2, NHP2L1 U4 complex; assay: NMR of NHP2L1-U4 complex with topotecan; type: binding
How it was run: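 15N-labelled NHP2L1 was premixed 1:1 with unlabelled U4 5′SL in pH 5.0 phosphate buffer (100 mM NaCl, 10% D2O, 2% DMSO-d6), with backbone assigned from HNCA/HNCACB. Chemical shift perturbations were read from 2D [15N,1H] HSQC/TROSY at 64 scans, and at 400 scans for the 1:1:20 TROSY.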

[6] = test system: pre-mRNA splicing (pTN23 reporter) in HEK293 cells; assay: pTN23 splicing reporter assay; type: cell-based, Human; conditions: HEK293, topotecan 250nM, 24 hours
[7] = biological target: T4, NHP2L1 (15.5K), His-tagged (UniProt P55769 1-128); assay: TR-FRET
T4 sequence: T1 sequence (P55769 1-128)

In the case of `CC[C@@]1(O)C(=O)OCc2c1cc1n(c2=O)Cc2cc3cc(O)ccc3nc2-1` [10-OH-(S)-camptothecin], the “potency in dose response screening (IC50 ranking)” value (shortened to “potency in dose response screening”) [1] is reported as “among the most potent inhibitors”.

`CC[C@@]1(O)C(=O)OCc2c1cc1n(c2=O)Cc2cc3c(CNC)c(O)ccc3nc2-1` [N-demethyl-topotecan, N-Desmethyl topotecan] was tested, and the “disruption of the interaction of U4 and NHP2L1” value (from here on “disruption”) [1] was “able to disrupt the interaction of U4 and NHP2L1”.

In the case of `CCc1c2c(nc3ccc(O)cc13)-c1cc3c(c(=O)n1C2)COC(=O)[C@]3(O)CC` [SN-38], the “disruption” value [1] is reported as “able to disrupt the interaction of U4 and NHP2L1” and the “potency in dose response screening” value [1] is reported as “among the most potent inhibitors”.

For `CC[C@@]1(O)C(=O)OCc2c1cc1n(c2=O)Cc2cc3ccccc3nc2-1` [camptothecin, (S)-camptothecin], the “disruption” value [1] was “less effective at disrupting the NHP2L1 and U4 interaction”.

In the case of `CCc1c2c(nc3ccc(OC(=O)N4CCC(N5CCCCC5)CC4)cc13)-c1cc3c(c(=O)n1C2)COC(=O)[C@]3(O)CC` [irinotecan], the “disruption” value [1] is reported as “less effective at disrupting the NHP2L1 and U4 interaction”.

Molecule `CC[C@@]1(O)C(=O)OCc2c1cc1n(c2=O)Cc2cc3c(CN(C)C)c(O)ccc3nc2-1` [topotecan hydrochloride] has an inhibition at 15 µM ([1]; read-out: percentage of inhibition in primary screening) of 81.6%.

For `CC[C@@]1(O)C(=O)OCc2c1cc1n(c2=O)Cc2cc3c(CN(C)C)c(O)ccc3nc2-1` [topotecan, Topotecan], the “disruption” value [1] was “able to disrupt the interaction of U4 and NHP2L1”, the “potency in dose response screening” value [1] was “among the most potent inhibitors” and the “inhibition of NHP2L1-U4 5′SL shift” value (NHP2L1 U4 complex [2]) was “greater inhibition with increasing concentrations”. The “binding to U4 by SPR” value (U4 5′ SL [3]) was “binds to U4 in a time-dependent manner”, the “binding to NHP2L1 by SPR” value (NHP2L1 protein) was “markedly less binding to NHP2L1” and the “binding to U4 5′ SL by 1D NMR” value (U4 5′ SL [4]) was “binding of topotecan to U4 5′ SL was confirmed”. For the same molecule, the “direct binding to NHP2L1-U4 complex by 1D NMR” value (NHP2L1 U4 complex [5]; 1D spectrum of complex) was “able to directly bind to the NHP2L1-U4 complex”, the “displacement of NHP2L1 from U4 by 2D NMR” value (NHP2L1 U4 complex [5]; NHP2L1:U4:topotecan 1:1:20 (2mM topotecan)) was “displaces NHP2L1 from U4 only at high concentrations” and the “splicing efficiency (ratio of luciferase to β-galactosidase activities)” value ([6]; p<0.001) was “significantly decreased splicing efficiency”. The β-galactosidase activities ([6]; p=0.4) was “without changing significantly β–galactosidase activities”.

B1: Cy5-U4 5'SL (structured_RNA)
RNA: AUCGUAGCCAAUGAGGUUUAUCCGAGGCGCGAU
Work on B1 yielded a Kd [7] of 0.68 nM.
